Experiments:
Type in all cases: functional
[1] = Antiasthamic activity in Wistar rat tracheal ring assessed as reversal of carbachol-induced contraction at 0.1 to 500 uM relative to control; conditions: Trachea
How it was run: (§1)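 Tracheas from male Wistar rats (250–300 g) were cleaned and cut into 4–5 mm rings of 2–3 cartilages each. Tension was recorded with force transducers. After equilibration, rings were contracted with 1 µM carbachol and washed every 40 min for 2 h. Cumulative concentration–response curves followed carbachol contraction, with relaxation taken from tone before vs after addition. Theophylline (1.67–550 µM) was the positive control. Six animals per group; EC50 and Emax came from nonlinear curve fitting.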

[2] = Antiasthamic activity in Wistar rat tracheal ring assessed as reversal of carbachol-induced contraction; conditions: Trachea; how it was run: as §1
Trachea = assay: Potency index, ratio of theophylline EC50 to compound EC50 for antiasthamic activity in Wistar rat tracheal ring assessed as reversal of carbachol-induced contraction

Structure (SMILES) | Emax [1] [%] | EC50 [2] [µM] | Ratio EC50 (Trachea)
CC(=O)Oc1ccc2c(C)cc(=O)oc2c1 | 62 | 360 | –
Cc1cc(=O)oc2cc(OC(=O)c3ccccc3)ccc12 | 34 | – | –
O=C(Oc1ccc2ccc(=O)oc2c1)c1ccccc1 | 26 | – | –
CCOC(=O)COc1ccc2c(C)cc(=O)oc2c1 | 70 | 200 | –
CCOc1ccc2c(C)cc(=O)oc2c1 | 100 | 80 | –
CCOC(=O)COc1ccc2ccc(=O)oc2c1 | 31 | – | –
CCOc1cc2ccc(=O)oc2cc1OCC | 100 | 42 | 4
CCCOc1cc2ccc(=O)oc2cc1OCCC | 100 | 89 | –
CC(=O)Oc1cc2ccc(=O)oc2cc1OC(C)=O | 77 | 231 | –
O=C(Oc1cc2ccc(=O)oc2cc1OC(=O)c1ccccc1)c1ccccc1 | 12 | – | –
CCOC(=O)COc1cc2ccc(=O)oc2cc1OCC(=O)OCC | 33 | – | –
CCCOc1ccc2c(C)cc(=O)oc2c1 | 100 | 267 | –
CC(=O)Oc1ccc2ccc(=O)oc2c1 [7-ACETOXYCOUMARIN] | 16 | – | –
CCCOc1ccc2ccc(=O)oc2c1 [7-PROPOXYCOUMARIN] | 100 | 133 | –
O=c1ccc2cc(O)c(O)cc2o1 [ESCULETIN] | 47.9 | – | –
CCOc1ccc2ccc(=O)oc2c1 [ETHOXYCOUMARIN] | 100 | 245 | –
COc1ccc2ccc(=O)oc2c1 [HERNIARIN] | 100 | 244 | –
COc1ccc2c(C)cc(=O)oc2c1 [HYMECROMONE METHYL ETHER] | 100 | 230 | –
Cc1cc(=O)oc2cc(O)ccc12 [HYMECROMONE] | 90 | 260 | –
COc1cc2ccc(=O)oc2cc1OC [SCOPARONE] | 100 | 80 | –
Cn1c(=O)c2nc[nH]c2n(C)c1=O [THEOPHYLLINE] | 100 | 144 | –
O=c1ccc2ccc(O)cc2o1 [UMBELLIFERONE] | 67 | 449 | –

Reference: ChEMBL document CHEMBL3259518, “Semisynthesis, ex vivo evaluation, and SAR studies of coumarin derivatives as potential antiasthmatic drugs” (Eur J Med Chem, 2014)
